Calls of active or inactive are those of the source. The rule behind the calls is not given here.
Legend:
Chorioallantoic membrane = assay: Induction of angiogenesis in chicken chorioallantoic membrane assessed as increase in vascular density at 1 mg/ml measured after 48 hrs by dissecting microscopic analysis; format: functional, cell membranes; details: Gallus gallus
Method in brief: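 Fertile eggs were incubated 7 days at 37 °C and 60% humidity. A small window was opened at one end and the membrane was wetted with a drop of sterile saline. Test solution (0.5, 1 or 2 mg/mL) was applied to the allantoic membrane, with PBS for controls. After 48 h the membrane was separated from the shell, then viewed and photographed under a dissecting microscope.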

SH-SY5Y [1] = assay: Inhibition of H2O2-induced apoptosis in human SH-SY5Y cells assessed as normal cells at 3.13 uM preincubated for 24 hrs followed by H2O2 addition measured after 4 hrs by Annexin V-FITC/propidium iodide staining based flow cytometry (reference value: 67.2 %); format: functional; design: scale not given: the % may be the effect or the level left
Method in brief: (§1)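 Cells were seeded at 3.5×10^4 cells/mL in 6-well plates at 37 °C, 5% CO2. Compound was added at three concentrations for 24 h, then H2O2 (4.8 mM stock solution) to model and drug wells for 4 h. Cells were collected, washed in cold PBS and resuspended in annexin-binding buffer. Staining was annexin V-FITC 10 min, then PI 5 min, in the dark, followed by flow cytometry with quadrant gating.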

SH-SY5Y [2] = assay: Neuroprotective activity against H2O2-induced cell damage in human SH-SY5Y cells assessed as increase in cell viability preincubated for 24 hrs followed by H2O2 addition and measured after 4 hrs by MTT assay; format: functional, cell-based
Method in brief: (§2)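 Cells at 3.5×10^4 cells/mL in 96-well plates were grown 24 h (37 °C, 5% CO2). Test agent was added at five concentrations for 24 h, then H2O2 (4.8 mM stock) to model and drug wells. After PBS washes, MTT (5 mg/mL) was added for 4 h, formazan was dissolved in DMSO and OD was read at 550 nm. Proliferation rate = (drug − injury OD)/(control − injury OD). EC50 came from a formula using maximum concentration and summed, maximal and minimal rates.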

SH-SY5Y [3] = assay: Inhibition of H2O2-induced apoptosis in human SH-SY5Y cells assessed as early apoptotic cells at 6.25 uM preincubated for 24 hrs followed by H2O2 addition measured after 4 hrs by Annexin V-FITC/propidium iodide staining based flow cytometry (reference value: 5.4 %); format: functional; design: scale not given: the % may be the effect or the level left; method in brief: as §1
SH-SY5Y [4] = assay: Inhibition of H2O2-induced apoptosis in human SH-SY5Y cells assessed as late apoptotic cells at 6.25 uM preincubated for 24 hrs followed by H2O2 addition measured after 4 hrs by Annexin V-FITC/propidium iodide staining based flow cytometry (reference value: 26.5 %); format: functional; design: scale not given: the % may be the effect or the level left; method in brief: as §1
SH-SY5Y [5] = assay: Inhibition of H2O2-induced apoptosis in human SH-SY5Y cells assessed as necrotic cells at 6.25 uM preincubated for 24 hrs followed by H2O2 addition measured after 4 hrs by Annexin V-FITC/propidium iodide staining based flow cytometry (reference value: 0.9 %); format: functional; design: scale not given: the % may be the effect or the level left; method in brief: as §1
HBMEC-2 [6] = assay: Protection against H2O2-induced apoptosis in human HBMEC2 cells assessed as reduction in cell disruption at 1.56 to 6.25 uM preincubated for 24 hrs followed by H2O2 addition measured after 4 hrs by Giemsa staining based inverted phase contrast microscopic analysis; format: functional
Method in brief: (§3)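 Cells at 3.5×10^4 cells/mL in 24-well plates were pretreated 24 h with compound at three concentrations, then H2O2 (4.8 mM stock) for 4 h. After PBS washes, cells were fixed in 4% paraformaldehyde/70% cold ethanol for 10 min. Staining was 6% Giemsa or DAPI for 5 min in the dark. Random fields were photographed at 200× by microscope, alongside control and model groups.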

SH-SY5Y [7] = assay: Inhibition of H2O2-induced apoptosis in human SH-SY5Y cells assessed as early apoptotic cells at 1.56 uM preincubated for 24 hrs followed by H2O2 addition measured after 4 hrs by Annexin V-FITC/propidium iodide staining based flow cytometry (reference value: 5.4 %); format: functional; design: scale not given: the % may be the effect or the level left; method in brief: as §1
[8] = Neuroprotective activity against H2O2-induced cell damage in human HBMEC2 cells assessed as increase in cell viability preincubated for 24 hrs followed by H2O2 addition and measured after 4 hrs by MTT assay; format: functional, cell-based; details: HBMEC-2; method in brief: as §2
Gallus gallus = species: Gallus gallus; assay: Induction of angiogenesis in chicken embryo assessed as up regulation of VEGFR2 mRNA expression at 1 mg/ml by RT-PCR analysis; format: functional, organism-based
Method in brief: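 Total RNA came from chick embryos of the 1 mg/mL CAM group (Trizol extraction) and was reverse-transcribed with M-MLV. SYBR real-time PCR ran 40 cycles of 94 °C 15 s / 60 °C 35 s, then 72 °C 10 min. Expression was quantified relative to controls by the 2^-ΔΔCT method.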

SH-SY5Y [9] = assay: Inhibition of H2O2-induced apoptosis in human SH-SY5Y cells assessed as early apoptotic cells at 3.13 uM preincubated for 24 hrs followed by H2O2 addition measured after 4 hrs by Annexin V-FITC/propidium iodide staining based flow cytometry (reference value: 5.4 %); format: functional; design: scale not given: the % may be the effect or the level left; method in brief: as §1
SH-SY5Y [10] = assay: Protection against H2O2-induced apoptosis in human SH-SY5Y cells assessed as increase in cell number preincubated for 24 hrs followed by H2O2 addition measured after 4 hrs by DAPI staining based inverted phase contrast microscopic analysis; format: functional; method in brief: as §3
HBMEC-2 [11] = assay: Protection against H2O2-induced mitochondrial dysfunction in human HBMEC2 cells assessed as recovery of mitochondrial membrane potential at 1.56 to 6.25 uM preincubated for 24 hrs followed by H202 addition measured after 4 hrs by Rh123 staining based inverted light microscopic analysis; format: functional, cell-based
Method in brief: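 Cells in 96-well plates (3.5×10^4 cells/mL) were grown 24 h. They were pretreated 24 h with compound at three concentrations, then exposed to H2O2 (4.8 mM stock) for 4 h. Medium was removed and Rh123 added for 30 min at 37 °C. Cells were washed twice in cold PBS and examined immediately under an inverted microscope for green fluorescence.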

SH-SY5Y [12] = assay: Protection against H2O2-induced apoptosis in human SH-SY5Y cells assessed as decrease in nuclear fragmentation preincubated for 24 hrs followed by H2O2 addition measured after 4 hrs by DAPI staining based inverted phase contrast microscopic analysis; format: functional, cell-based; method in brief: as §3
[13] = Inhibition of H2O2-induced apoptosis in human HBMEC2 cells assessed as late apoptotic cells at 1.56 uM preincubated for 24 hrs followed by H2O2 addition measured after 4 hrs by Annexin V-FITC/propidium iodide staining based flow cytometry (reference value: 29.4 %); format: functional, HBMEC-2; design: scale not given: the % may be the effect or the level left; method in brief: as §1
SH-SY5Y [14] = assay: Inhibition of H2O2-induced apoptosis in human SH-SY5Y cells assessed as late apoptotic cells at 1.56 uM preincubated for 24 hrs followed by H2O2 addition measured after 4 hrs by Annexin V-FITC/propidium iodide staining based flow cytometry (reference value: 26.5 %); format: functional; design: scale not given: the % may be the effect or the level left; method in brief: as §1
SH-SY5Y [15] = assay: Inhibition of H2O2-induced apoptosis in human SH-SY5Y cells assessed as normal cells at 6.25 uM preincubated for 24 hrs followed by H2O2 addition measured after 4 hrs by Annexin V-FITC/propidium iodide staining based flow cytometry (reference value: 67.2 %); format: functional; design: scale not given: the % may be the effect or the level left; method in brief: as §1
HBMEC-2 [16] = assay: Protection against H2O2-induced apoptosis in human HBMEC2 cells assessed as increase in cell number at 1.56 to 6.25 uM preincubated for 24 hrs followed by H2O2 addition and measured after 4 hrs by Giemsa staining based inverted phase contrast microscopic analysis; format: functional; method in brief: as §3
SH-SY5Y [17] = assay: Protection against H2O2-induced apoptosis in human SH-SY5Y cells assessed as increase in cell number at 1.56 to 6.25 uM preincubated for 24 hrs followed by H2O2 addition measured after 4 hrs by Giemsa staining based inverted phase contrast microscopic analysis; format: functional; method in brief: as §3

In the case of `COc1cc(CNC(=O)/C=C/c2cc(OC)c(OC)cc2OC)ccc1O`, the Activity (Chorioallantoic membrane) is reported as “Active”, the Activity (SH-SY5Y [1]) is reported as 74.7% and the EC50 (SH-SY5Y [2]) is reported as 2.41 µM. The Activity (SH-SY5Y [3]) was 2.6%, the Activity (SH-SY5Y [4]) was 14% and the Activity (SH-SY5Y [5]) was 1.1%. The Activity (HBMEC-2 [6]) was “Active”, the Activity (SH-SY5Y [7]) was 4.3% and the EC50 [8] was 3.26 µM. The Activity (Gallus gallus) was “Active”, the Activity (SH-SY5Y [9]) was 4.2% and the Activity (SH-SY5Y [10]) was “Dose-dependent effect”. The Activity (HBMEC-2 [11]) was “Active”, the Activity (SH-SY5Y [12]) was “Dose-dependent effect” and the Activity [13] was 19.3%. The Activity (SH-SY5Y [14]) was 23.9%, the Activity (SH-SY5Y [15]) was 82.3% and the Activity (HBMEC-2 [16]) was “Active”. For the same compound, the Activity (SH-SY5Y [17]) was “Active”.
